This is an account of results in PMC3818380 (Archives of biochemistry and biophysics, 2013).

In the test the target is interphotoreceptor retinoid-binding protein (IRBP) (Bos taurus, UniProt P12661). Nature of the test: Surface plasmon resonance. More on the design: species or system bovine. The following applies: for Stoichiometry (No. of sites): SPR, 25°C, n=3, ligand:IRBP binding stoichiometry; for kon: pH 7.4, read-out: ka, association rate constant; for koff: pH 7.4, read-out: kd, dissociation rate constant. The method in brief: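 IRBP purified by chromatography from dark-adapted bovine retinas and amine-coupled at 10 µg/mL in 10 mM sodium acetate pH 4.5 to 10–12 kRU, with an unmodified reference channel. Running buffer 10 mM PBS pH 7.4, 0.01% Tween-20, 3% DMSO; for fatty acids, HEPES pH 7.4, 0.01% Tween-20, 3% ethanol. Seven two-fold FastStep injections, typically 0.01–15 µM, in triplicate at 25°C. Data double-referenced and globally fitted.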
Chain of interphotoreceptor retinoid-binding protein (IRBP) (P12661 23-1286): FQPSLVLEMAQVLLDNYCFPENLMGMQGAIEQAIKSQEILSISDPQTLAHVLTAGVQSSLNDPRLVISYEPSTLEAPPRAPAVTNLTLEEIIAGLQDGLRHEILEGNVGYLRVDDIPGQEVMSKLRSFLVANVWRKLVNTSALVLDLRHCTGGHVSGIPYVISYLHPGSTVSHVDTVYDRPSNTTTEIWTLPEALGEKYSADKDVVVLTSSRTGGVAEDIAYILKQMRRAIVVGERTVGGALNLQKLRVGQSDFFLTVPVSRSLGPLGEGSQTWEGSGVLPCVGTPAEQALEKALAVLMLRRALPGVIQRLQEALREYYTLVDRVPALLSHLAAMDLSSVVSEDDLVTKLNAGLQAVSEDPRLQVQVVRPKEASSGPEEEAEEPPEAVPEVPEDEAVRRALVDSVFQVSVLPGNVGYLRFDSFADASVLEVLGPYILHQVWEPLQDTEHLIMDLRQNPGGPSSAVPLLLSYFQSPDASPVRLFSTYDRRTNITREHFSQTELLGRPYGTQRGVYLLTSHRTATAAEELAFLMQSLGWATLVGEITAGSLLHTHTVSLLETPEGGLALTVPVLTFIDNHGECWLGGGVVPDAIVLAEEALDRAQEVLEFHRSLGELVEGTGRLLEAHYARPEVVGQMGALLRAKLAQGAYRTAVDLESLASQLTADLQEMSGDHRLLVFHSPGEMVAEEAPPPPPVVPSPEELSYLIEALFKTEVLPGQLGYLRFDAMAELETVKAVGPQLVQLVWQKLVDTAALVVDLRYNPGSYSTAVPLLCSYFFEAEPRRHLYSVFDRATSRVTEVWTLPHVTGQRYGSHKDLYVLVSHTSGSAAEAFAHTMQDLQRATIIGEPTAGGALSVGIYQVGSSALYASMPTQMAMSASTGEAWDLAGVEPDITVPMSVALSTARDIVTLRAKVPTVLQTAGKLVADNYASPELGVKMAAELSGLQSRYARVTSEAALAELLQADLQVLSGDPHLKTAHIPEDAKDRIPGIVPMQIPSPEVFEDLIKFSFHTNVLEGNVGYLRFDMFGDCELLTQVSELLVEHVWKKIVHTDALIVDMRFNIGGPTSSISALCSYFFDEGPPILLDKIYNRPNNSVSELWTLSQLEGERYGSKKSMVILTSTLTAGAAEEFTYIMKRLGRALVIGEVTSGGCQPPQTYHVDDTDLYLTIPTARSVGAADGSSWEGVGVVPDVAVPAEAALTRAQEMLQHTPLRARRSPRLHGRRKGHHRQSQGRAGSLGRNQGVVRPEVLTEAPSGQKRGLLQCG
(In general: Surface plasmon resonance follows binding to a sensor surface in real time, without labels.)

One may read the Kd as a measure of binding affinity in units of concentration. Read a high Kd as a looser complex. Take `CCCCC/C=C\C/C=C\C/C=C\C/C=C\CCCC(=O)O` [Arachidonic acid]: the Kd was 10 ± 0.1 µM, the “Stoichiometry (No. of sites)” value is reported as 3.8, the kon came to 24000 ± 3e+07 M⁻¹ s⁻¹ and the koff is 0.24 ± 0.3 s⁻¹.

Consider `CC1=C(/C=C/C(C)=C/C=C/C(C)=C/C=O)C(C)(C)CCC1` [all-trans-retinal], for which the “Stoichiometry (No. of sites)” value turned out to be 3.2.

On to meso-zeaxanthin, for which the “Stoichiometry (No. of sites)” value is 3.2.

For `CC/C=C\C/C=C\C/C=C\C/C=C\C/C=C\C/C=C\CCC(=O)O` [Docosahexaenoic acid (DHA), Docosahexaenoic acid], the Kd was 10 ± 0.1 µM, the “Stoichiometry (No. of sites)” value came to 3.4, the kon was determined as 20000 ± 2e+07 M⁻¹ s⁻¹ and the koff amounted to 0.2 ± 0.2 s⁻¹.

With `CC1=C(/C=C/C(C)=C/C=C/C(C)=C/CO)C(C)(C)CCC1` [all-trans-retinol], the “Stoichiometry (No. of sites)” value worked out at 3.5.

As for `CCCCCCCCCCCCCCCCCC(=O)O` [Stearic acid], the Kd came to 7.03 ± 0.1 µM, the “Stoichiometry (No. of sites)” value amounted to 3.7, the kon was 32000 ± 4e+07 M⁻¹ s⁻¹ and the koff came to 0.23 ± 0.6 s⁻¹.

As for `CCCCC/C=C\C/C=C\CCCCCCCC(=O)O` [Linoleic acid], the affinity, expressed as Kd, was 11 ± 0.2 µM; the “Stoichiometry (No. of sites)” value is listed as 3.7; the kon was 23000 ± 4e+07 M⁻¹ s⁻¹; the koff was determined as 0.26 ± 0.4 s⁻¹.

As to `CC1=C(/C=C/C(C)=C/C=C/C(C)=C/C=C/C=C(C)/C=C/C=C(C)/C=C/C2=C(C)C(=O)[C@@H](O)CC2(C)C)C(C)(C)C[C@H](O)C1=O` [Astaxanthin], binding was characterised by a dissociation constant (Kd) of 1.64 ± 0.06 µM, the “Stoichiometry (No. of sites)” value was found to be 3.4, the kon is 26800 ± 9e+07 M⁻¹ s⁻¹ and the koff turned out to be 0.04 ± 0.5 s⁻¹.

For `CCCCCCCCCCCCCCCC(=O)O` [Palmitic acid], binding was characterised by a dissociation constant (Kd) of 11.1 ± 0.7 µM, the “Stoichiometry (No. of sites)” value amounted to 3.7, the kon was found to be 360000 ± 2e+09 M⁻¹ s⁻¹ and the koff stood at 0.4 ± 0.1 s⁻¹.

In the case of `CC1=C[C@H](O)CC(C)(C)[C@H]1/C=C/C(C)=C/C=C/C(C)=C/C=C/C=C(C)/C=C/C=C(C)/C=C/C1=C(C)C[C@@H](O)CC1(C)C` [Lutein], the Kd came to 1.06 ± 0.2 µM, the “Stoichiometry (No. of sites)” value was 3.4, the kon is 49000 ± 9e+07 M⁻¹ s⁻¹ and the koff stood at 0.05 ± 0.4 s⁻¹.

In the case of `CCCCCCCCCCCCCCCCCCCC(=O)O` [Arachidic acid], the equilibrium dissociation constant (Kd) stood at 10.2 ± 0.7 µM, the “Stoichiometry (No. of sites)” value came to 3.7, the kon stood at 280000 ± 1e+09 M⁻¹ s⁻¹ and the koff amounted to 2.8 ± 0.1 s⁻¹.

On to `CC1=C(/C=C/C(C)=C/C=C/C(C)=C/C=O)C(C)(C)CCC1` [11-cis-retinal], for which the “Stoichiometry (No. of sites)” value is 3.1.

As to `CC1=C(/C=C/C(C)=C/C=C/C(C)=C/C=C/C=C(C)/C=C/C=C(C)/C=C/C2=C(C)CCCC2(C)C)C(C)(C)CCC1` [β-carotene], the Kd came out at 0.92 ± 0.1 µM, the “Stoichiometry (No. of sites)” value turned out to be 3.1, the kon amounted to 122000 ± 2e+09 M⁻¹ s⁻¹ and the koff is 0.11 ± 0.8 s⁻¹.

Regarding `CC1=C(/C=C/C(C)=C/C=C/C(C)=C/C=C/C=C(C)/C=C/C=C(C)/C=C/C2=C(C)C[C@@H](O)CC2(C)C)C(C)(C)C[C@H](O)C1` [Zeaxanthin], the equilibrium dissociation constant (Kd) turned out to be 1.64 ± 0.5 µM, the “Stoichiometry (No. of sites)” value amounted to 3.3, the kon is 33000 ± 1e+07 M⁻¹ s⁻¹ and the koff came to 0.05 ± 0.5 s⁻¹.

As for `CC/C=C\C/C=C\C/C=C\C/C=C\C/C=C\CCCC(=O)O` [Eicosapentaenoic acid (EPA), Eicosapentaenoic acid], the Kd amounted to 9.4 ± 0.7 µM, the “Stoichiometry (No. of sites)” value amounted to 3.4, the kon came to 30000 ± 2e+07 M⁻¹ s⁻¹ and the koff turned out to be 0.28 ± 0.4 s⁻¹.

Consider `CCCCCCCC/C=C\CCCCCCCC(=O)O` [Oleic acid], for which binding was put at a Kd of 7.3 ± 0.7 µM, the “Stoichiometry (No. of sites)” value stood at 3.6, the kon is 150000 ± 2e+09 M⁻¹ s⁻¹ and the koff is 1.1 ± 0.3 s⁻¹.

Regarding `CC1=C(/C=C/C(C)=C/C=C/C(C)=C/C(=O)O)C(C)(C)CCC1` [all -trans -retinoic acid], the Kd turned out to be 3.5 ± 0.1 µM, the “Stoichiometry (No. of sites)” value is on record as 3.4, the kon was 40000 ± 1e+07 M⁻¹ s⁻¹ and the koff was determined as 0.14 ± 0.2 s⁻¹.
